Laboratory results from ChEMBL document CHEMBL5712073, “DNA methylation in small cell lung cancer defines distinct disease subtypes and correlates with high expression of EZH2” (Oncogene, 2015).
Active and inactive are the calls of the source. The calls are words filed in the database; no cut-off is given here.

Experiments:
[1] = molecular target: Histone-lysine N-methyltransferase EZH2 (Homo sapiens) (UniProt Q15910); assay: Inhibition of EZH2 in human PDX LX92 cells assessed as decrease in H3K27me2 level after 7 days by Westernblot analysis; type: cell-based; settings: time 7.0 day
Summary of the method: (§1)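 Ex vivo LX92 cultures (dissociated PDX cells in DMEM:F12 plus EGM-2 growth factors, 5,000 cells/well) given EZH2 inhibitor daily at 1 µM final, DMSO vehicle. Day 7 lysates probed by Western blot for EZH1, EZH2, H3K27me2 and H3K27me3.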

PDX LX92 [2] = assay: Antiproliferative activity against human PDX LX92 cells assessed as resazurin conversion measured upto 7 days by alamar blue based assay; type: functional, cell-based; settings: time <= 7.0 day
Summary of the method: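 LX92 PDX dissociated, filtered through 70 µm mesh, washed, red cells lysed; ~1×10^6 viable cells cultured in DMEM:F12 with EGM-2 growth factors. About 72 h after dissociation, seeded 5,000 cells/well; compound added daily at 1 µM final, DMSO vehicle. Viability read by resazurin conversion over time for 7 days; 2-way ANOVA with Dunnett adjustment.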

[3] = molecular target: Histone-lysine N-methyltransferase EZH2 (Homo sapiens) (UniProt Q15910); assay: Inhibition of EZH2 in human PDX LX92 cells assessed as decrease in H3K27me3 level after 7 days by Westernblot analysis; type: cell-based; settings: time 7.0 day; summary of the method: as §1
PDX LX92 [4] = assay: Antitumor activity against human PDX LX92 cells xenografted in athymic nude mouse assessed as reduction of H3K27me3 level at 100 mg/kg, bid measured upto 42 days by Westernblot analysis; type: functional, organism-based; settings: time <= 42.0 day
Summary of the method: (§2)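 Mice implanted subcutaneously in the right hind flank with 5×10^6 viable cells in 1:1 HBSS:matrigel; randomized at ~150 mm3 tumor volume. Drug formulated in 0.5% NaCMC with 0.1% Tween-80 in water, dosed BID (10AM/4PM), Mon-Fri. Tumors harvested 2 h after final dose for Western blot.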

[5] = Toxicity in athymic nude mouse xenografted with human PDX LX92 cells assessed as tolerability at 100 mg/kg, qd measured upto 42 days; type: organism-based; settings: in vivo, 1008 h, time < 42 day
Summary of the method: (§3)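 Subcutaneous right-flank xenograft of 5×10^6 viable cells in 1:1 HBSS:matrigel; mice randomized at ~150 mm3. Vehicle 0.5% NaCMC with 0.1% Tween-80 in water; dosing Mon-Fri. Tumor volumes and body weights measured twice weekly.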

[6] = Toxicity in athymic nude mouse xenografted with human PDX LX92 cells assessed as tolerability at 100 mg/kg, bid measured upto 42 days; type: organism-based; settings: in vivo, 1008 h, time < 42 day; summary of the method: as §3
PDX LX92 [7] = assay: Antitumor activity against human PDX LX92 cells xenografted in athymic nude mouse assessed as reduction of H3K27me2 level at 100 mg/kg, bid measured upto 42 days by Westernblot analysis; type: functional, organism-based; settings: time <= 42.0 day; summary of the method: as §2
PDX LX92 [8] = assay: Antitumor activity against human PDX LX92 cells xenografted in athymic nude mouse assessed as reduction of EZH1 level at 100 mg/kg, bid measured upto 42 days by Westernblot analysis; type: functional, organism-based; settings: time <= 42.0 day; summary of the method: as §2
PDX LX92 [9] = assay: Antitumor activity against human PDX LX92 cells xenografted in athymic nude mouse assessed as reduction of EZH2 level at 100 mg/kg, bid measured upto 42 days by Westernblot analysis; type: functional, organism-based; settings: time <= 42.0 day; summary of the method: as §2

Chain of Histone-lysine N-methyltransferase EZH2 (Homo sapiens) (Q15910 whole entry, looked up): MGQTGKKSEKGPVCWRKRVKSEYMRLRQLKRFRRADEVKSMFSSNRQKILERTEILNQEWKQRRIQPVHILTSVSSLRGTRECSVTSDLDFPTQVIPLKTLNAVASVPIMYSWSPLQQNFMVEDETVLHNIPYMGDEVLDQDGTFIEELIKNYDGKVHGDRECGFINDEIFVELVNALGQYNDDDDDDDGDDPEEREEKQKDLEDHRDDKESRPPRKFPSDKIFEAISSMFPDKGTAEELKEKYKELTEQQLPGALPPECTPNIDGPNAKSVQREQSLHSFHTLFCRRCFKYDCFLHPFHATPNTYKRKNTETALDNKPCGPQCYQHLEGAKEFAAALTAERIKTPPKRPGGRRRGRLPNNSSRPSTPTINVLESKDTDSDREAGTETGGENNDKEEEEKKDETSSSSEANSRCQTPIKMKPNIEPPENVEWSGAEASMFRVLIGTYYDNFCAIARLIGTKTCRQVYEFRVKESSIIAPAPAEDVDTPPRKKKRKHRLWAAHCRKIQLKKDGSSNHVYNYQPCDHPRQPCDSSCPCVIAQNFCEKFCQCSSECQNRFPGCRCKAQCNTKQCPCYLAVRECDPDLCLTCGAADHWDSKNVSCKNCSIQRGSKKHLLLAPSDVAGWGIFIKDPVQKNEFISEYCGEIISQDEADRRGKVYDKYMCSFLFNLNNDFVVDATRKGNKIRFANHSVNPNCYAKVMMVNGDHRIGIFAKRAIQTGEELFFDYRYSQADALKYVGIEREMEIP

| inhibition [1] | inhibition [3] | SMILES | Activity (PDX LX92 [2]) | Activity (PDX LX92 [4]) | Activity [5] | Activity [6] | Activity (PDX LX92 [7]) | Activity (PDX LX92 [8]) | Activity (PDX LX92 [9]) |
| --- | --- | --- | --- | --- | --- | --- | --- | --- | --- |
| Active | Active | Cc1cc(C)c(CNC(=O)c2cc(-c3ccc(CN4CCOCC4)cc3)cc3c2cnn3C2CCCC2)c(=O)[nH]1 | Active | – | – | – | – | – | – |
| – | Active | CCCc1cc(C)[nH]c(=O)c1CNC(=O)c1cc(-c2ccc(N3CCN(C(C)C)CC3)nc2)cc2c1cnn2C(C)C | Active | – | – | – | – | – | – |
| – | – | CCN(c1cc(-c2ccc(CN3CCOCC3)cc2)cc(C(=O)NCc2c(C)cc(C)[nH]c2=O)c1C)C1CCOCC1 [TAZEMETOSTAT] | – | Active | Non-Toxic | Non-Toxic | Active | Active | Active |
| – | Active | CCCc1cc(C)[nH]c(=O)c1CNC(=O)c1cc(-c2ccnc(N3CCN(C)CC3)c2)cc2c1cnn2C(C)C | Active | – | – | – | – | – | – |
